Assay results published in ChEMBL document CHEMBL1154253, “Synthesis and serotonin transporter activity of sulphur-substituted alpha-alkyl phenethylamines as a new class of anticancer agents” (Eur J Med Chem, 2009).

Experiments:
[1] = target: Sodium-dependent serotonin transporter (Rattus norvegicus, UniProt P31652); test: Inhibition of [3H]5-HT reuptake at rat SERT expressed in HEK293 cells after 2 mins by liquid scintillation counting; format: cell-based
HEK293 = test: Cytotoxicity against human HEK293 cells after 48 hrs by neutral red assay; format: cell-based; conditions: HEK293, 48 h, read-out: pEC50 (converted)
Method in brief: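 Neutral Red uptake: 5 × 10⁴ cells/well grown 24–36 h to sub-confluence, then treated 48 h. Cells incubated 3 ± 1 h with NR dye, washed and solubilised in 50% ethanol–1% acetic acid, and absorbance read at 540 nm (690 nm background). Viability given as % of vehicle-treated cells. pEC50 obtained by sigmoidal regression (Hill slope 1) using 4 concentrations in triplicate on two independent days. SERT-line values compared with parental HEK293 by two-way ANOVA with Bonferroni test. Sodium azide 30 mM and Triton-X 2% as positive controls.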

SH-SY5Y = test: Cytotoxicity against human SH-SY5Y cells after 48 hrs by neutral red assay; format: functional, cell-based
[2] = target: Sodium-dependent noradrenaline transporter (Homo sapiens, UniProt P23975); test: Inhibition of human noradrenaline transporter
Sodium-dependent noradrenaline transporter, sequence (P23975 whole entry): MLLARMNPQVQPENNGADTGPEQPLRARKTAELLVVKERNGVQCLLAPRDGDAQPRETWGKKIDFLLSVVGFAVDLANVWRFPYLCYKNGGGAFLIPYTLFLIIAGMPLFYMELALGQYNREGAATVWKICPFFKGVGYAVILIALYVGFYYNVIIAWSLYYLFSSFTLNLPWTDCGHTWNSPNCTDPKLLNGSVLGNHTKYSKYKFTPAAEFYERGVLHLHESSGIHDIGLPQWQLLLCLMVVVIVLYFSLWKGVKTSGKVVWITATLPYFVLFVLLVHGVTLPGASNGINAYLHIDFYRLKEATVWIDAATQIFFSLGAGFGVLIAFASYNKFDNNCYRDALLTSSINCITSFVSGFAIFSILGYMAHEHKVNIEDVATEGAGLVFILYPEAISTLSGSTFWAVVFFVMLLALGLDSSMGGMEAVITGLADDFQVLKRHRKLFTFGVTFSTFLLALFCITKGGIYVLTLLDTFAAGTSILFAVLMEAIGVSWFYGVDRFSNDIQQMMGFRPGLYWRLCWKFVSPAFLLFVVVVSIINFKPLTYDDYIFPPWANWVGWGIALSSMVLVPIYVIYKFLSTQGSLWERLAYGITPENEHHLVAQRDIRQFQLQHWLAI

[3] = target: Sodium-dependent dopamine transporter (Homo sapiens, UniProt Q01959); test: Inhibition of human dopamine transporter
Sodium-dependent dopamine transporter, sequence (Q01959 whole entry): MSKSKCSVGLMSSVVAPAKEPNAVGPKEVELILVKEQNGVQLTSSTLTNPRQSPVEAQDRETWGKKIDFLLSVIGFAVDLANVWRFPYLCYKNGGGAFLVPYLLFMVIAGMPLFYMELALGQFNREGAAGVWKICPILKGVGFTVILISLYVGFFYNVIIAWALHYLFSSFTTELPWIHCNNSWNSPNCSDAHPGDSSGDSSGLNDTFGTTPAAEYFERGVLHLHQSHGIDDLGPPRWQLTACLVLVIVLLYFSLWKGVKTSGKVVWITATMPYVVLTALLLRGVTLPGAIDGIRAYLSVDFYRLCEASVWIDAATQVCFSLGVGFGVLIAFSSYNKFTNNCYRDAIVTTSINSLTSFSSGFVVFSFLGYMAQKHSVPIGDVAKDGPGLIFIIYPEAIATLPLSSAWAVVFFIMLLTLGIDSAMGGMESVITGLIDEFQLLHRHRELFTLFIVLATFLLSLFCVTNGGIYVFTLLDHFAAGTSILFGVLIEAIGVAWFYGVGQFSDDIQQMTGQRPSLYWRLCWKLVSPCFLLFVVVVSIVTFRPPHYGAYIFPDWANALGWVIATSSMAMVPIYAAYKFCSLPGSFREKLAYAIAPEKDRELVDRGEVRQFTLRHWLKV

Sodium-dependent serotonin transporter, sequence (P31652 whole entry): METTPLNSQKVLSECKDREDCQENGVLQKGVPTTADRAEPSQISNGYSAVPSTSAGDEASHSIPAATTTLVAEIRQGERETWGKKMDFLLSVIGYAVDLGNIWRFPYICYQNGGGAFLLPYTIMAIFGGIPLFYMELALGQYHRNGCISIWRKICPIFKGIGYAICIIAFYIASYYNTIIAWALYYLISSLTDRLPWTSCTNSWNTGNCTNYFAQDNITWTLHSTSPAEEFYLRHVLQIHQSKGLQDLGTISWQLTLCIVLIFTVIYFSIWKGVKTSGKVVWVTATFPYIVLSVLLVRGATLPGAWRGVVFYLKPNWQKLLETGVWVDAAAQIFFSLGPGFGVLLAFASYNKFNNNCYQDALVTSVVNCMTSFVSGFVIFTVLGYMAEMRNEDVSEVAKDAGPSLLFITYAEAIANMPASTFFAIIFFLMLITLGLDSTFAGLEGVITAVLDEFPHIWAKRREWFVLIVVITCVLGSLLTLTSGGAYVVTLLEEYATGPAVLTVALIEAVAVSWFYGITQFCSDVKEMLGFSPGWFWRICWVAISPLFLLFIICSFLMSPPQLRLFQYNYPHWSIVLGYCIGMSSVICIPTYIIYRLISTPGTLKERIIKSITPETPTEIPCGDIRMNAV

Structure (SMILES) | IC50 [1] [µM] | EC50 (HEK293) [µM] | EC50 (SH-SY5Y; read-out: pEC50 (converted)) [µM] | EC50 (SH-SY5Y; read-out: EC50) [µM] | IC50 [2] [µM] | IC50 [3] [µM]
CON(C)C(C)Cc1ccc(SC)cc1 (stereo not given) | 25.1 | 525 | > 10000 | – | – | –
CSc1ccc(CC(C)NO)cc1 (stereo not given) | 0.436 | 38 | 575 | – | – | –
CCCNC(CC)Cc1ccc(SC)cc1 (stereo not given) | 0.621 | 303 | 3020 | – | – | –
CCNC(CC)Cc1ccc(SCC)cc1 (stereo not given) | 1.8 | 251 | 245 | – | – | –
CCSc1ccc(CC(CC)N(C)O)cc1 (stereo not given) | 2 | 51.3 | 209 | – | – | –
CC(N)Cc1ccc(SCCN(C)C)cc1 (stereo not given) | 43.3 | 8.71 | 240 | 1 | – | –
CCC(Cc1ccc(SC)cc1)NC1CC1 (stereo not given) | 0.872 | 10.7 | > 10000 | – | – | –
CCC(Cc1ccc(SC)cc1)NO (stereo not given) | 0.598 | 8.51 | 31.6 | – | – | –
COCCNC(C)Cc1ccc(SC)cc1 (stereo not given) | 3.58 | 22.9 | 1350 | – | – | –
CC(N)Cc1ccc2c(c1)OCO2 (stereo not given) [TENAMFETAMINE] | 0.996 | 324 | > 10000 | – | 0.266 | 0.89
CCC(Cc1ccc(SC)cc1)NC(C)C (stereo not given) | 1.94 | 17.4 | 339 | – | – | –
CCC(Cc1ccc(SC)cc1)NCCOC (stereo not given) | 2.82 | 16.2 | 3890 | – | – | –
CSc1ccc(CC(C)NC(C)C)cc1 (stereo not given) | 1.85 | 30.9 | 1950 | – | – | –
CCSc1ccc(CC(CC)NO)cc1 (stereo not given) | 1.45 | 11.5 | 1820 | – | – | –
CCSc1ccc(CC(C)N(C)O)cc1 (stereo not given) | 1.57 | 12.3 | 43.7 | – | – | –
CCC(N)Cc1ccc(SC)cc1 (stereo not given) | 0.611 | 14.8 | 437 | – | – | –
CCNC(C)Cc1ccc(SC)cc1 (stereo not given) | 0.963 | 16.2 | 1860 | – | – | –
C#CCNC(CC)Cc1ccc(SC)cc1 (stereo not given) | 0.399 | 20.4 | 394 | – | – | –

Structure (SMILES) | IC50 [1] [µM] | EC50 (HEK293) [µM] | EC50 (SH-SY5Y; read-out: pEC50 (converted)) [µM] | EC50 (SH-SY5Y; read-out: EC50) [µM] | IC50 [2] [µM] | IC50 [3] [µM]
C=CCNC(C)Cc1ccc(SC)cc1 (stereo not given) | 0.524 | 15.5 | 123 | – | – | –
CSc1ccc(CC(C)NCCO)cc1 (stereo not given) | 0.868 | 10 | 2290 | – | – | –
CCNC(CC)Cc1ccc(SC)cc1 (stereo not given) | 0.823 | 10 | 151 | – | – | –
COc1ccc(CC(C)N)cc1 (stereo not given) [PARA-METHOXYAMPHETAMINE] | 0.173 | 457 | > 10000 | – | – | –
CCSc1ccc(CC(C)N)cc1 (stereo not given) | 1.4 | 15.1 | 64.6 | 1 | – | –
CSc1ccc(CC(C)N(C)C)cc1 (stereo not given) | 0.52 | 20 | 1860 | – | – | –
CCSc1ccc(CC(N)CC)cc1 (stereo not given) | 1.29 | 5.13 | 53.7 | – | – | –
CCSc1ccc(CC(C)NC)cc1 (stereo not given) | 0.724 | 7.59 | 282 | – | – | –
CONC(C)Cc1ccc(SC)cc1 (stereo not given) | 0.664 | 11 | 2450 | – | – | –
CCC(Cc1ccc(SC)cc1)NC (stereo not given) | 0.437 | 50.1 | 832 | – | – | –
CCSc1ccc(CC(C)NO)cc1 (stereo not given) | 0.625 | 32.4 | 708 | – | – | –
CCNC(C)Cc1ccc(SCC)cc1 (stereo not given) | 0.478 | 6.31 | 302 | – | – | –
CSc1ccc(CC(C)N(C)O)cc1 (stereo not given) | 1.87 | 24 | 229 | – | – | –
CC(N)Cc1ccc(SCc2ccccc2)cc1 (stereo not given) | 0.679 | 2.95 | 19.5 | 1 | – | –
C#CCNC(C)Cc1ccc(SC)cc1 (stereo not given) | 0.688 | 24.5 | 2340 | – | – | –
CNC(C)Cc1ccc(SC)cc1 (stereo not given) | 0.417 | 19.5 | 1550 | – | – | –
CSc1ccc(CC(C)NC2CC2)cc1 (stereo not given) | 0.702 | 18.6 | 372 | – | – | –
